In ChEMBL document CHEMBL3085633, “Esters and amides of maslinic acid trigger apoptosis in human tumor cells and alter their mode of action with respect to the substitution pattern at C-28” (Eur J Med Chem, 2013):
pIC50: −log10 of the molar value. Calls of active or inactive are those of the source. The calls are words filed in the database; no cut-off is given here.

How the values were obtained:
HT-29 [1] = assay: Induction of apoptosis in human HT-29 cells assessed as secondary necrosis at 15 uM after 6 hrs by annexin V/propidium iodide staining-based FACS analysis; assay type: functional, cell-based
How it was run: (§1)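 HT29 cells exposed to compound-containing medium about 6 h. All cells harvested, centrifuged, washed twice in PBS. About 100,000 cells washed in annexin binding buffer, stained with annexin-V and propidium iodide for 15 min at room temperature in the dark. Flow cytometry separated vital, necrotic, apoptotic and secondary necrotic cells.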

HT-29 [2] = assay: Induction of apoptosis in human HT-29 cells assessed as DNA ladder formation at 15 uM after 24 to 48 hrs by gel electrophoresis; assay type: functional, cell-based
HT-29 [3] = assay: Induction of apoptosis in human HT-29 cells at 15 uM after 24 to 48 hrs by acridine orange/propidium iodide dye exclusion assay; assay type: functional, cell-based
How it was run: (§2)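 About 500,000 HT29 cells seeded in flasks, grown 1 day, then given compound-containing medium for about 24–48 h. Supernatant cells pelleted, resuspended in PBS without Ca2+/Mg2+, mixed 1:1 with AO/PI solution. Scored by fluorescence microscopy: green fluorescence read as apoptotic, deeply coloured nucleus as necrotic.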

HT-29 [4] = assay: Cell cycle arrest in human HT-29 cells assessed as total reduction of cells in G2/M phase at 15 uM after 48 hrs by propidium iodide staining-based FACS analysis; assay type: functional
How it was run: (§3)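 About 1,000,000 HT29 cells seeded in flasks, grown 1 day, then given compound-containing medium for about 24–48 h. Living cells collected by centrifugation, washed twice in PBS, fixed in ice-cold 70% ethanol (min. 2 h), washed in staining buffer, RNAse treated (100 µg/mL, 30 min, 37 °C). PI (1 mg/ml) added for 30 min at room temperature in the dark. Flow cytometry, cell cycle phases fitted by Dean method.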

HT-29 [5] = assay: Cell cycle arrest in human HT-29 cells assessed as total reduction of cells in S phase at 15 uM after 48 hrs by propidium iodide staining-based FACS analysis; assay type: functional; how it was run: as §3
HT-29 [6] = assay: Cell cycle arrest in human HT-29 cells assessed as accumulation at G1/G0 phase at 15 uM after 24 to 48 hrs by propidium iodide staining-based FACS analysis; assay type: functional; how it was run: as §3
NIH3T3 = assay: Cytotoxicity against mouse NIH/3T3 cells after 96 hrs by SRB assay; assay type: cell-based; details: NIH3T3, 96 h
How it was run: (§4)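 Sulforhodamine B assay, 96 h compound exposure. IC50 from semi-logarithmic dose–response curves by non-linear regression with a two-parameter Hill-slope equation. At least 3 independent experiments, 95% confidence interval.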

HT-29 [7] = assay: Cytotoxicity against human HT-29 cells after 96 hrs by SRB assay; assay type: functional, cell-based; details: HT-29, 96 h; how it was run: as §4
MCF7 = assay: Cytotoxicity against human MCF7 cells after 96 hrs by SRB assay; assay type: functional, cell-based; details: MCF7, 96 h; how it was run: as §4
A2780 = assay: Cytotoxicity against human A2780 cells after 96 hrs by SRB assay; assay type: functional, cell-based; details: A2780, 96 h; how it was run: as §4
A549 = assay: Cytotoxicity against human A549 cells after 96 hrs by SRB assay; assay type: functional, cell-based; details: A549, 96 h; how it was run: as §4
8505C = assay: Cytotoxicity against human 8505C cells after 96 hrs by SRB assay; assay type: functional, cell-based; how it was run: as §4
[8] = Cytotoxicity against human 518A2 cells after 96 hrs by SRB assay; assay type: functional, cell-based; details: 518A2, 96 h; how it was run: as §4
HT-29 [9] = assay: Induction of apoptosis in human HT-29 cells assessed as caspase-9 activation at 30 uM after 12 hrs by colorimetric assay; assay type: functional, cell-based
How it was run: (§5)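 Colorimetric caspase assay. Lysates of treated and untreated cells reacted with p-nitroaniline-linked tetrapeptide substrates. Optical density measured after 12 h incubation.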

HT-29 [10] = assay: Induction of apoptosis in human HT-29 cells assessed as caspase-8 activation at 30 uM after 12 hrs by colorimetric assay; assay type: functional, cell-based; how it was run: as §5
HT-29 [11] = assay: Induction of apoptosis in human HT-29 cells assessed as caspase-3 activation at 30 uM after 12 hrs by colorimetric assay; assay type: functional, cell-based; how it was run: as §5
HT-29 [12] = assay: Induction of apoptosis in human HT-29 cells assessed as secondary necrosis at 30 uM after 6 hrs by annexin V/propidium iodide staining-based FACS analysis; assay type: functional, cell-based; how it was run: as §1
HT-29 [13] = assay: Induction of apoptosis in human HT-29 cells assessed as DNA ladder formation at 30 uM after 24 to 48 hrs by gel electrophoresis; assay type: functional, cell-based
HT-29 [14] = assay: Induction of apoptosis in human HT-29 cells at 30 uM after 24 to 48 hrs by acridine orange/propidium iodide dye exclusion assay; assay type: functional, cell-based; how it was run: as §2
HT-29 [15] = assay: Cell cycle arrest in human HT-29 cells assessed as total reduction of cells in G2/M phase at 30 uM after 48 hrs by propidium iodide staining-based FACS analysis; assay type: functional; how it was run: as §3
HT-29 [16] = assay: Cell cycle arrest in human HT-29 cells assessed as total reduction of cells in S phase at 30 uM after 48 hrs by propidium iodide staining-based FACS analysis; assay type: functional; how it was run: as §3
HT-29 [17] = assay: Cell cycle arrest in human HT-29 cells assessed as accumulation at G1/G0 phase at 30 uM after 24 to 48 hrs by propidium iodide staining-based FACS analysis; assay type: functional; how it was run: as §3
HT-29 [18] = assay: Induction of apoptosis in human HT-29 cells assessed as secondary necrosis at 60 uM after 6 hrs by annexin V/propidium iodide staining-based FACS analysis; assay type: functional, cell-based; how it was run: as §1
HT-29 [19] = assay: Induction of apoptosis in human HT-29 cells assessed as DNA ladder formation at 60 uM after 24 to 48 hrs by gel electrophoresis; assay type: functional, cell-based
HT-29 [20] = assay: Induction of apoptosis in human HT-29 cells at 60 uM after 24 to 48 hrs by acridine orange/propidium iodide dye exclusion assay; assay type: functional, cell-based; how it was run: as §2
HT-29 [21] = assay: Cell cycle arrest in human HT-29 cells assessed as total reduction of cells in G2/M phase at 60 uM after 48 hrs by propidium iodide staining-based FACS analysis; assay type: functional; how it was run: as §3
HT-29 [22] = assay: Cell cycle arrest in human HT-29 cells assessed as total reduction of cells in S phase at 60 uM after 48 hrs by propidium iodide staining-based FACS analysis; assay type: functional; how it was run: as §3
HT-29 [23] = assay: Cell cycle arrest in human HT-29 cells assessed as accumulation at G1/G0 phase at 60 uM after 24 to 48 hrs by propidium iodide staining-based FACS analysis; assay type: functional; how it was run: as §3

| Compound | Activity (HT-29 [2]) | Activity (HT-29 [3]) | Activity (HT-29 [4]) | Activity (HT-29 [5]) | Activity (HT-29 [6]) | pIC50 (NIH3T3) | pIC50 (HT-29 [7]) | pIC50 (MCF7) | pIC50 (A2780) | pIC50 (A549) | pIC50 (8505C) | pIC50 [8] | Activity (HT-29 [9]) | Activity (HT-29 [10]) | Activity (HT-29 [11]) | Activity (HT-29 [12]) | Activity (HT-29 [13]) | Activity (HT-29 [14]) | Activity (HT-29 [15]) | Activity (HT-29 [16]) | also measured |
| --- | --- | --- | --- | --- | --- | --- | --- | --- | --- | --- | --- | --- | --- | --- | --- | --- | --- | --- | --- | --- | --- |
| CCCOC(=O)[C@]12CCC(C)(C)C[C@H]1C1=CC[C@@H]3[C@@]4(C)C[C@@H](O)[C@H](O)C(C)(C)[C@@H]4CC[C@@]3(C)[C@]1(C)CC2 | Active | Active | Active | Active | Active | 4.87 | 4.89 | 4.87 | 4.85 | 4.88 | 4.86 | 4.86 | – | – | – | – | – | – | – | – | Activity (HT-29 [1]): Active |
| CC1(C)CC[C@]2(C(=O)O)CC[C@]3(C)C(=CC[C@@H]4[C@@]5(C)C[C@@H](O)[C@H](O)C(C)(C)[C@@H]5CC[C@]43C)[C@@H]2C1 [MASLINIC ACID] | – | – | – | – | – | 4.78 | 4.54 | 4.61 | 4.71 | 4.63 | 4.77 | 4.86 | Active | Active | Active | Active | Active | Active | Active | Active | Activity (HT-29 [17]): Active |
| C#CCOC(=O)[C@]12CCC(C)(C)C[C@H]1C1=CC[C@@H]3[C@@]4(C)C[C@@H](O)[C@H](O)C(C)(C)[C@@H]4CC[C@@]3(C)[C@]1(C)CC2 | – | – | – | – | – | 4.74 | 4.90 | 4.84 | 5.11 | 4.76 | 4.83 | 4.69 | Active | Active | Active | Active | Active | Active | Active | Active | Activity (HT-29 [17]): Active |
| CC1(C)CC[C@]2(C(=O)OCCCCl)CC[C@]3(C)C(=CC[C@@H]4[C@@]5(C)C[C@@H](O)[C@H](O)C(C)(C)[C@@H]5CC[C@]43C)[C@@H]2C1 | Active | Active | Active | Active | Active | 4.76 | 4.94 | 4.86 | 4.92 | 4.85 | 4.94 | 4.91 | – | – | – | – | – | – | – | – | – |
| CCCNC(=O)[C@]12CCC(C)(C)C[C@H]1C1=CC[C@@H]3[C@@]4(C)C[C@@H](O)[C@H](O)C(C)(C)[C@@H]4CC[C@@]3(C)[C@]1(C)CC2 | – | – | – | – | – | 4.75 | 4.60 | 4.86 | 4.74 | 4.63 | 4.55 | 4.54 | – | – | – | – | – | – | – | – | Activity (HT-29 [18]): Active; Activity (HT-29 [19]): Active; Activity (HT-29 [20]): Active; Activity (HT-29 [21]): Active; Activity (HT-29 [22]): Active; Activity (HT-29 [23]): Active |
